The text below walks through data of ChEMBL document CHEMBL1154396, “1-(5-Carboxyindol-1-yl)propan-2-ones as inhibitors of human cytosolic phospholipase A2alpha: synthesis and properties of bioisosteric benzimidazole, benzotriazole and indazole analogues” (Bioorg Med Chem Lett, 2009).

pIC50: −log10 of the molar value. ≈ marks a conversion by molar mass, not a printed value.

For orientation: pIC50 means the IC50 on a negative log10 scale, so that one unit is a factor of ten. Usually solubility (thermodynamic) stands for the concentration in solution at equilibrium with solid.

Data set [1] concerns the target T1, Cytosolic phospholipase A2 (Homo sapiens, UniProt P47712).
T1 sequence (P47712 whole entry): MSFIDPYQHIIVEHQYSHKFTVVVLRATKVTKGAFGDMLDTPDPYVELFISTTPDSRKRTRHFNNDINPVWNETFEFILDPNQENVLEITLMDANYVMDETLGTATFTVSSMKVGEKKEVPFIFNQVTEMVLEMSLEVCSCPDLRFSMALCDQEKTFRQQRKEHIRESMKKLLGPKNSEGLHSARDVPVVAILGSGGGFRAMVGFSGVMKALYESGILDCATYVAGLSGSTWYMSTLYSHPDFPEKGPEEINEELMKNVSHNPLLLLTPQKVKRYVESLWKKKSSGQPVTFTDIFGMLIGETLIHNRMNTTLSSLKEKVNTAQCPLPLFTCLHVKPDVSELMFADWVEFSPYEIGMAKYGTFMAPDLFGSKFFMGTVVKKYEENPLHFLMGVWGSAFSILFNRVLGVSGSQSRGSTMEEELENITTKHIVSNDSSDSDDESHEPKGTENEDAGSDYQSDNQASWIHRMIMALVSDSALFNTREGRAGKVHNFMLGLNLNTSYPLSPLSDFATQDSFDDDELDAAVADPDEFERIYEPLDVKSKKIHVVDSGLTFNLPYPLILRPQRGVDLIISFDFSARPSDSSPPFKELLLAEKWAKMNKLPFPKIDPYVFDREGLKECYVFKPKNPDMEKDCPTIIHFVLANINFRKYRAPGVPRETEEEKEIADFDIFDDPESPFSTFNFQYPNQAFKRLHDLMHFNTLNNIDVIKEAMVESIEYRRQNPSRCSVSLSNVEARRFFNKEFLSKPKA
Put plainly: Inhibition of cPLA2 in human platelets assessed as arachidonic acid release. In outline:
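cPLA2α purified from human platelets; substrate covesicles of 1-stearoyl-2-arachidonoyl-sn-glycero-3-phosphocholine (SAPC) with 1,2-dioleoyl-sn-glycerol (DOG). Arachidonic acid released from SAPC after 60 min incubation quantified by reversed-phase HPLC, UV 200 nm; inhibition from release with vs without compound. IC50 values are means of at least two independent determinations.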

Data set [2] can be described thus: Thermodynamic solubility in sodium phosphate buffer at pH 7.4. Type of data set: physicochemical. In outline:
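Thermodynamic method: solid compound suspended in sodium phosphate buffer pH 7.4, sonicated 10 min, then shaken 20 h at room temperature. Undissolved material removed by centrifugation, and dissolved concentration in the aqueous phase measured by HPLC.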

For the next data set, the system named is Liver microsomes. Put plainly: Metabolic stability in rat liver microsomes. Type of data set: ADME, Microsome. In outline:
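Rat liver microsomes incubated aerobically with test compound, with and without NADPH, stopped after 30 min. Parent remaining in the NADPH incubation quantified by reversed-phase HPLC with UV detection against the NADPH-free reference incubation and given as percent remaining. Main metabolite structure confirmed by LC/MS. Mean of at least two independent determinations.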
A general note: Liver microsomes are vesicles of endoplasmic reticulum, rich in cytochrome P450 enzymes.

With `CCCCCCCCc1ccc(OCC(=O)Cn2nnc3ccc(C(=O)O)cc32)cc1`, the pIC50 in data set [1] was 7.80. The molecule further came in with a solubility (thermodynamic) in data set [2] of 2 µg/mL (≈ 4.72 µM). For the same molecule, the Stability in the data set on Liver microsomes stood at 44%.
Take `CCCCCCCCc1ccc(OCC(=O)Cn2ncc3ccc(C(=O)O)cc32)cc1`: in data set [1], the pIC50 was 7.59. Moreover, in data set [2], the solubility (thermodynamic) was 5 µg/mL (≈ 11.8 µM). The same molecule gave a Stability in the data set with Liver microsomes of 36%.
As for `CCCCCCCCc1ccc(OCC(=O)Cn2cnc3cc(C(=O)O)ccc32)cc1`, the pIC50 in data set [1] was 6.82. This molecule showed a solubility (thermodynamic) in data set [2] of 22 µg/mL (≈ 52.1 µM). Moreover, the Stability in the data set with Liver microsomes is reported as 49%.
Regarding `CCCCCCCCc1ccc(OCC(=O)Cn2ncc3cc(C(=O)O)ccc32)cc1`, the negative-log IC50 (pIC50) in data set [1] is 8.30. In data set [2], this molecule gave a solubility (thermodynamic) of under 1 µg/mL. Further, in the data set on Liver microsomes, the Stability was 64%.
On the same counts, the results for `CCCCCCCCc1ccc(OCC(=O)Cn2nnc3cc(C(=O)O)ccc32)cc1` are 7.59, under 1 µg/mL and 43%.
The molecule `CCCCCCCCc1ccc(OCC(=O)Cn2ccc3ccc(C(=O)O)cc32)cc1` displayed a solubility (thermodynamic) in data set [2] of under 1 µg/mL. In the data set on Liver microsomes, the Stability is reported as 39%.
With `CCCCCCCCc1ccc(OCC(=O)Cn2cnc3ccc(C(=O)O)cc32)cc1`, the pIC50 in data set [1] is 7.07. The same molecule had a solubility (thermodynamic) in data set [2] of 7 µg/mL (≈ 16.6 µM). In addition, the Stability with Liver microsomes is listed as 40%.
